Results reported in ChEMBL document CHEMBL1156107, “Synthesis of new alkylaminooxysterols with potent cell differentiating activities: identification of leads for the treatment of cancer and neurodegenerative diseases” (J Med Chem, 2009).
Calls of active or inactive are those of the source. The calls are words filed in the database; no cut-off is given here.

Key:
P19 [1] = assay: Cytotoxicity against mouse P19 cells assessed as modification of cell morphology; type: functional
P19 [2] = assay: Cytotoxicity against mouse P19 cells after 3 days by trypan blue exclusion assay; type: functional, cell-based; conditions: Mus musculus, P19, 72 h; read-out: IC50
How it was run: (§1)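 U937 and P19 cells treated with compound. Cell death scored by trypan blue exclusion, with cells scraped, suspended in 0.25% w/v trypan blue in PBS and counted in a Malassez cell. IC50 is the concentration giving 50% cytotoxicity.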

MCF7 [3] = assay: Cell cycle arrest in human MCF7 cells assessed as accumulation at G2/M phase at 1 uM after 48 hrs by FACS analysis; type: functional
How it was run: (§2)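 Cells plated at 250 000 per 100 mm plate and exposed to solvent vehicle or compound for 48 h. Trypsinized cells fixed in 70% ethanol, treated with 100 μg/mL RNase A for 30 min at 37 °C, then stained with 50 μg/mL propidium iodide in 0.25% Tween-20 for 30 min at 37 °C in the dark. DNA content of 1 × 10⁶ cells read by flow cytometry, giving sub-G1, G0/G1, S and G2/M fractions.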

SK-MEL-28 [4] = assay: Cell cycle arrest in human SK-MEL-28 cells assessed as accumulation at S phase at 1 uM after 48 hrs by FACS analysis; type: functional; how it was run: as §2
SK-MEL-28 [5] = assay: Induction of melanogenesis in human SK-MEL-28 cells assessed as cellular melanin content at 1 uM after 48 hrs by spectrophotometry
SK-N-SH = assay: Cytotoxicity against human SK-N-SH cells after 72 hrs by trypan blue exclusion assay; type: functional, cell-based
How it was run: (§3)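 Cells were exposed for 72 h to the test agent at increasing concentrations from 10 nM to 20 μM, at 37 °C in humidified 5% CO2. Cells were scraped and resuspended in 0.25% w/v trypan blue in PBS, and dead cells were counted under a light microscope in a Malassez chamber. IC50 is the concentration giving 50% cytotoxicity. Values are mean ± SE of three independent experiments, each run in duplicate.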

KG-1 = assay: Cytotoxicity against human KG1 cells after 72 hrs by trypan blue exclusion assay; type: functional, cell-based; conditions: KG-1, 72 h; how it was run: as §3
P19 [6] = assay: Induction of dendrite outgrowth in IL-4/GMCSF-stimulated mouse P19 cells assessed as dendrite length after 48 hrs by light microscopy; type: functional
U-937 [7] = assay: Cytotoxicity against human U937 cells assessed as modification of cell morphology; type: functional
MCF7 [8] = assay: Cell cycle arrest in human MCF7 cells assessed as accumulation at pre-G1 phase at 1 uM after 48 hrs by FACS analysis; type: functional; how it was run: as §2
U-937 [9] = assay: Induction of dendrite out growth in IL-4/GMCSF-stimulated human U937 cells assessed as dendrite length at 100 nM after 48 hrs by light microscopy; type: functional
How it was run: (§4)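 U937 cells at 1.1 × 10⁶ cells/mL were primed with 10 ng/mL PMA for 48 h in RPMI with 10% heat-inactivated serum. Adherent cells were then given 100 ng/mL IL-4 plus 100 ng/mL GM-CSF or 100 nM compound for 48 h. Dendrite length scored by light microscopy, from none to over 100 μm with a contact network.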

P19 [10] = assay: Induction of dendrite out growth in IL-4/GMCSF-stimulated mouse P19 cells assessed as dendrite length at 100 nM after 48 hrs by light microscopy; type: functional
[11] = Cytotoxicity against mouse Neuro2a cells after 72 hrs by trypan blue exclusion assay; type: functional, cell-based; conditions: N2a; how it was run: as §3
MCF7 [12] = assay: Induction of human MCF7 cell differentiation assessed as milk fat accumulation in intracytoplasmic vesicle at 1 uM after 48 hrs by Bligh and Dyer method; type: functional, cell-based
How it was run: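 MCF-7 cells (5 million) exposed to vehicle or compound for 48 h, washed three times in PBS. Lipids extracted by the Bligh and Dyer method and triglycerides quantified.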

MCF7 [13] = assay: Induction of human MCF7 cell differentiation assessed as lipid accumulation in intracytoplasmic vesicle at 1 uM after 48 hrs by oil red O staining-based light microscopy; type: functional
How it was run: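 MCF-7 cells on glass coverslips treated with drug, fixed in 3.7% paraformaldehyde for 1 h at room temperature, and stained with oil red O in 60% isopropanol with hematoxylin counterstain. Dye extracted with isopropanol and read at 510 nm, with control subtracted and the value normalized to SYBR green DNA stain.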

HCT-8 = assay: Cytotoxicity against human HCT8 cells after 72 hrs by trypan blue exclusion assay; type: functional, cell-based; conditions: HCT-8, 72 h; how it was run: as §3
SK-MEL-28 [14] = assay: Cytotoxicity against human SK-MEL-28 cells after 72 hrs by trypan blue exclusion assay; type: functional, cell-based; conditions: SK-MEL-28, 72 h; how it was run: as §3
[15] = Cytotoxicity against mouse TSA cells after 72 hrs by trypan blue exclusion assay; type: functional, cell-based; conditions: TS/A; how it was run: as §3
MCF7 [16] = assay: Induction of human MCF7 cell differentiation assessed as stimulation of milk fat globulin expression at 1 uM after 48 hrs by immunocytochemistry; type: functional, cell-based
A549 = assay: Cytotoxicity against human A549 cells after 72 hrs by trypan blue exclusion assay; type: functional, cell-based; conditions: A549, 72 h; how it was run: as §3
SK-MEL-28 [17] = assay: Effect on human SK-MEL-28 cell morphology assessed as appearance of type 4 melanosomes at 1 uM after 48 hrs by transmission electron microscopy
SH-SY5Y = assay: Cytotoxicity against human SH-SY5Y cells after 72 hrs by trypan blue exclusion assay; type: functional, cell-based; how it was run: as §3
P19 [18] = assay: Cytotoxicity against mouse P19 cells after 72 hrs by trypan blue exclusion assay; type: functional, cell-based; conditions: P19, 72 h; how it was run: as §3
SK-MEL-28 [19] = assay: Cell cycle arrest in human SK-MEL-28 cells assessed as accumulation at pre-G1 phase at 1 uM after 48 hrs by FACS analysis; type: functional; how it was run: as §2
SK-MEL-28 [20] = assay: Effect on human SK-MEL-28 cell morphology assessed as change from fibroblastic to melanocytic morphology at 1 uM after 48 hrs by light microscopy
NB-4 = assay: Cytotoxicity against human NB4 cells after 72 hrs by trypan blue exclusion assay; type: functional, cell-based; conditions: NB-4, 72 h; how it was run: as §3
MCF7 [21] = assay: Cytotoxicity against human MCF7 cells after 72 hrs by trypan blue exclusion assay; type: functional, cell-based; conditions: MCF7, 72 h; how it was run: as §3
MCF7 [22] = assay: Cell cycle arrest in human MCF7 cells assessed as accumulation at G1 phase at 1 uM after 48 hrs by FACS analysis; type: functional; how it was run: as §2
SK-MEL-28 [23] = assay: Induction of melanogenesis in human SK-MEL-28 cells assessed as cellular melanin content at 1 uM after 48 hrs by fluorimetry; type: functional, cell-based; conditions: in the assay text read “by spectrophotometry” for “by fluorimetry”
How it was run: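 SK-Mel-28 cells exposed to compound, washed in PBS and pelleted. Pellets of 2 × 10⁶ cells dissolved in 1 M NaOH for 1 h at 80 °C. Melanin read spectrophotometrically at 405 nm.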

[24] = Cytotoxicity against human U87 cells after 72 hrs by trypan blue exclusion assay; type: functional, cell-based, U-87MG ATCC; conditions: U-87 MG; how it was run: as §3
B16-F10 = assay: Cytotoxicity against mouse B16F10 cells after 72 hrs by trypan blue exclusion assay; type: functional, cell-based; conditions: B16-F10, 72 h; how it was run: as §3
MCF7 [25] = assay: Cell cycle arrest in human MCF7 cells assessed as accumulation at S phase at 1 uM after 48 hrs by FACS analysis; type: functional; how it was run: as §2
U-937 [26] = assay: Cytotoxicity against human U937 cells after 3 days by trypan blue exclusion assay; type: functional, cell-based; conditions: Homo sapiens, U-937, 72 h; read-out: IC50; how it was run: as §1
SW-620 = assay: Cytotoxicity against human SW620 cells after 72 hrs by trypan blue exclusion assay; type: functional, cell-based; conditions: SW-620, 72 h; how it was run: as §3
U-937 [27] = assay: Induction of dendrite outgrowth in IL-4/GMCSF-stimulated human U937 cells assessed as dendrite length after 48 hrs by light microscopy; type: functional; how it was run: as §4
U-937 [28] = assay: Cytotoxicity against human U937 cells after 72 hrs by trypan blue exclusion assay; type: functional, cell-based; conditions: U-937, 72 h; how it was run: as §3
SK-MEL-28 [29] = assay: Cell cycle arrest in human SK-MEL-28 cells assessed as accumulation at G2/M phase at 1 uM after 48 hrs by FACS analysis; type: functional; conditions: in the assay text read “G0/G1 phase” for “G2/M phase”; how it was run: as §2
SK-MEL-28 [30] = assay: Cell cycle arrest in human SK-MEL-28 cells assessed as accumulation at G1 phase at 1 uM after 48 hrs by FACS analysis; type: functional; how it was run: as §2

## CC(C)CCC[C@@H](C)[C@H]1CC[C@H]2[C@@H]3C[C@@H](NCCc4cnc[nH]4)[C@@]4(O)C[C@@H](O)CC[C@]4(C)[C@H]3CC[C@]12C [DENDROGENIN A]
P19 [1]
  Activity: 65%
P19 [2]
  IC50: 2400 nM
MCF7 [3]
  Activity: 11%
SK-MEL-28 [4]
  Activity: 7%
SK-MEL-28 [5]
  Activity: Active
SK-N-SH
  IC50: 2240 nM
KG-1
  IC50: 5530 nM
P19 [6]
  Activity: > 200 um
U-937 [7]
  Activity: 40%
MCF7 [8]
  Activity: 3%
U-937 [9]
  Activity: 50 um
P19 [10]
  Activity: 50 um
[11]
  IC50: 2320 nM
MCF7 [12]
  Activity: Active
MCF7 [13]
  Activity: Active
HCT-8
  IC50: 890 nM
SK-MEL-28 [14]
  IC50: 2120 nM
[15]
  IC50: 1280 nM
MCF7 [16]
  Activity: Active
A549
  IC50: 2560 nM
SK-MEL-28 [17]
  Activity: Active
SH-SY5Y
  IC50: 1350 nM
P19 [18]
  IC50: 1800 nM
SK-MEL-28 [19]
  Activity: 1%
SK-MEL-28 [20]
  Activity: Active
NB-4
  IC50: 1320 nM
MCF7 [21]
  IC50: 2310 nM
MCF7 [22]
  Activity: 75%
SK-MEL-28 [23]
  Activity: Active
[24]
  IC50: 740 nM
B16-F10
  IC50: 680 nM
MCF7 [25]
  Activity: 11%
U-937 [26]
  IC50: 800 nM
SW-620
  IC50: 420 nM
U-937 [27]
  Activity: > 200 um
U-937 [28]
  IC50: 790 nM
SK-MEL-28 [29]
  Activity: 10%
SK-MEL-28 [30]
  Activity: 82%
